# ChEMBL document CHEMBL5252546, “Salutaxel, a Conjugate of Docetaxel and a Muramyl Dipeptide (MDP) Analogue, Acts as Multifunctional Prodrug That Inhibits Tumor Growth and Metastasis” (J Med Chem, 2018)
# The source made the active and inactive calls. The calls are words filed in the database; no cut-off is given here.
# How the values were obtained:
# 4T1 [1] = assay: Antitumor activity against mouse 4T1 cells implanted in BALB/c mouse assessed as decrease in lung injury at 5.7 mg/kg,iv administrated once per week for 4 weeks in presence of compound 5b by H and E staining based assay; assay type: functional, organism-based
# How it was run: (§1)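 BALB/c mice bearing orthotopic mammary fat pad 4T1 tumors, dosed iv weekly for 4 weeks with saline vehicle as control. Lung sections stained with hematoxylin and eosin and examined by light microscopy at 40× for metastasis, inflammatory infiltration and alveolar wall thickening.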
# 4T1 [2] = assay: Antitumor activity against mouse 4T1 cells implanted in BALB/c mouse assessed as decrease in lung injury at 5.7 mg/kg,iv administrated once per week for 4 weeks in presence of MDA-205 by H and E staining based assay; assay type: functional, organism-based; how it was run: as §1
# 4T1 [3] = assay: Antitumor activity against mouse 4T1 cells implanted in BALB/c mouse assessed as decrease in lung metastasis at 5.7 mg/kg,iv administrated once per week for 4 weeks by H and E staining based assay; assay type: functional, organism-based; how it was run: as §1
# [4] = Toxicity in BALB/c mouse xenografted with human A549/Taxol cells assessed as side effects at 5.7 mg/kg,iv administrated once per week for 3 weeks; assay type: organism-based, A549/TR; conditions: in vivo, 504 h
# How it was run: (§2)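 Nude BALB/c nu/nu mice received subcutaneous human tumour cells into the right flank. Dosing started at mean tumour volume of 100–120 mm3, iv once weekly for 3 weeks; the taxane arm was an equimolar control. Body weight and overt side effects were monitored. Mean ± SEM, n = 8.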
# [5] = Toxicity in BALB/c mouse xenografted with human HCT-116 cells assessed as side effects at 5.7 mg/kg,iv administrated once per week for 3 weeks; assay type: organism-based; conditions: in vivo, 504 h; how it was run: as §2
# 4T1 [6] = assay: Antitumor activity against mouse 4T1 cells implanted in BALB/c mouse assessed as decrease in lung metastasis at 5.7 mg/kg,iv administrated once per week for 4 weeks in presence of MDA-205 by H and E staining based assay; assay type: functional, organism-based; how it was run: as §1
# [7] = Tmax in male Beagle dog at 1 mg/kg,iv measured upto 24 hrs; assay type: ADME, organism-based, Canis lupus familiaris; conditions: in vivo
# [8] = Acute toxicity in Beagle dog assessed as lethal dose at iv administration; assay type: organism-based, Canis lupus familiaris; conditions: in vivo
# How it was run: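 Acute toxicity after a single intravenous administration. […] In dogs, an approximate lethal dose range was determined.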
# [9] = Cmax in female rat at 4 mg/kg,iv measured upto 24 hrs; assay type: ADME, organism-based; parameters: time < 24 hrs, dose 4 mg/kg, route iv; conditions: in vivo
# How it was run: (§3)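 Rats were given a single iv injection at 2, 4 or 8 mg/kg. Plasma parent drug and released docetaxel were followed over time. Cmax, Tmax, AUC, MRT, t1/2, CL and Vss were reported for males, females and all animals combined.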
# [10] = Tmax in male Beagle dog at 2 mg/kg,iv measured upto 24 hrs; assay type: ADME, organism-based, Canis lupus familiaris; conditions: in vivo
# 4T1 [11] = assay: Antitumor activity against mouse 4T1 cells implanted in BALB/c mouse assessed as decrease in serum IL-6 level at 10 mg/kg,iv administrated once per week for 4 weeks by ELISA; assay type: functional, organism-based
# How it was run: (§4)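 4T1 fat-pad model in BALB/c mice, iv 5–20 mg/kg once weekly for 4 weeks, with vehicle and naive groups; serum MMP9, TIMP-1, IL-6 and S100A9 measured by mouse ELISA kits.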
# [12] = AUC (0-t) in female Beagle dog at 2 mg/kg,iv measured upto 24 hrs; assay type: ADME, organism-based, Canis lupus familiaris; parameters: dose 2 mg/kg, time < 24 hrs, route iv; conditions: in vivo
# How it was run: (§5)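 Single iv dose: rats 2, 4 or 8 mg/kg by intravenous injection; Beagle dogs 1, 2 or 4 mg/kg by intravenous infusion. Plasma concentration–time data were analysed by sex and pooled. Reported parameters: Cmax, Tmax, AUC0−t, AUC0−∞, MRT0−∞, t1/2, CL, Vss, given as mean ± SD.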
# [13] = Clearance in female Beagle dog at 2 mg/kg,iv measured upto 24 hrs; assay type: ADME, organism-based, Canis lupus familiaris; conditions: in vivo
# How it was run: (§6)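 Beagle dogs were given a single iv infusion at 1, 2 or 4 mg/kg. Plasma parent drug and released docetaxel were followed over time. Cmax, Tmax, AUC, MRT, t1/2, CL and Vss were reported by sex and for all dogs combined.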
# [14] = AUC (0-infinity) in rat at 2 mg/kg,iv measured upto 24 hrs; assay type: ADME, organism-based; parameters: dose 2 mg/kg, time < 24 hrs, route iv; conditions: in vivo; how it was run: as §5
# 4T1 [15] = assay: Antitumor activity against mouse 4T1 cells xenografted with BALB/c mouse assessed as decrease in tumor weight at 10 mg/kg,iv administrated once per week for 4 weeks; assay type: functional, organism-based
# How it was run: (§7)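 4T1 cells injected into the mammary fat pad of BALB/c mice; iv saline vehicle or 5, 10 or 20 mg/kg once weekly for 4 weeks; body weight, tumour volume, tumour weight, lung metastatic nodule count and metastasis score recorded; n = 10, mean ± SEM, ANOVA and Student's t test.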
# 4T1 [16] = assay: Antitumor activity against mouse 4T1 cells implanted in BALB/c mouse assessed as decrease in neutrophil in peripheral blood at 20 mg/kg,iv administrated qd for 2 days by blood smear staining microscopic analysis; assay type: functional, organism-based; conditions: time 2.0 day
# How it was run: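 Day 19 after 4T1 implantation, mice randomised into five groups; iv vehicle or 20 mg/kg plus ip C12-iE-DAP (50 μg/mouse) and MDP (100 μg/mouse) once daily for 2 days; blood taken 6 h later; neutrophils/leukocytes counted on stained blood smears at 1000× light microscopy.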
# [17] = Half life in male rat at 2 mg/kg,iv measured upto 24 hrs; assay type: ADME, organism-based; conditions: in vivo
# 4T1 [18] = assay: Antitumor activity against mouse 4T1 cells xenografted with BALB/c mouse assessed as decrease in tumor volume at 10 mg/kg,iv administrated once per week for 4 weeks; assay type: functional, organism-based; how it was run: as §7
# [19] = AUC (0-infinity) in rat at 8 mg/kg,iv measured upto 24 hrs; assay type: ADME, organism-based; parameters: time < 24 hrs, dose 8 mg/kg, route iv; conditions: in vivo; how it was run: as §5
# [20] = Tmax in female Beagle dog at 2 mg/kg,iv measured upto 24 hrs; assay type: ADME, organism-based, Canis lupus familiaris; conditions: in vivo
# [21] = Clearance in male Beagle dog at 1 mg/kg,iv measured upto 24 hrs; assay type: ADME, organism-based, Canis lupus familiaris; conditions: in vivo; how it was run: as §6
# 4T1 [22] = assay: Antitumor activity against mouse 4T1 cells implanted in BALB/c mouse assessed as increase in lung NOD1 expression level at 5 to 20 mg/kg,iv administrated once per week for 4 weeks by western blot assay; assay type: functional, organism-based; conditions: dose 5-20 mg/kg
# How it was run: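 4T1 fat-pad model in BALB/c mice, iv once weekly for 4 weeks; MMP9, MMP2 and NOD1 in spleen, lung and tumour by western blot, β-actin loading control; bands averaged over five mice per group, representative of two independent experiments.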
# [23] = MRT (0 to infinity) in rat at 2 mg/kg,iv measured upto 24 hrs; assay type: ADME, organism-based; conditions: in vivo
# [24] = Toxicity in Beagle dog assessed as effect on gastrointestinal tract at 3 to 18 mg/kg,iv measured upto 24 hrs; assay type: organism-based, Canis lupus familiaris; conditions: in vivo, dose 3-18 mg/kg
# 4T1 [25] = assay: Antitumor activity against mouse 4T1 cells implanted in BALB/c mouse assessed as decrease in serum TIMP-1 level at 20 mg/kg,iv administrated once per week for 4 weeks by ELISA; assay type: functional, organism-based; how it was run: as §4
# NCI-H1975 = assay: Antitumor activity against human NCI-H1975 cells xenografted with BALB/c mouse assessed as inhibition of tumor growth at 10 mg/kg,iv administrated once per week for 3 weeks; assay type: functional, organism-based
# How it was run: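 BALB/c nu/nu mice given subcutaneous human tumour cells in the right flank; dosing began at about 100–120 mm3 mean volume; iv once weekly for 3 weeks, with equimolar parent drug as positive control; tumour volume and weight measured; n = 8, mean ± SEM, ANOVA and Student's t test.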
# [26] = Toxicity in BALB/c mouse xenografted with human MDA-MB-231 cells assessed as side effects at 10 mg/kg,iv administrated once per week for 3 weeks; assay type: organism-based; conditions: in vivo, 504 h
# [27] = Clearance in rat at 4 mg/kg,iv measured upto 24 hrs; assay type: ADME, organism-based; conditions: in vivo; how it was run: as §3
# [28] = Stability in dog hepatocyte assessed as compound remaining at 3 uM incubated upto 120 mins; assay type: ADME, cell-based, Canis lupus familiaris; conditions: hepatocytes, 2 h
structure (smiles),measurement,setting,value
CC(=O)O[C@@]12CO[C@@H]1C[C@H](O)[C@@]1(C)C(=O)[C@H](O)C3=C(C)[C@@H](OC(=O)[C@H](O)[C@@H](NC(=O)OC(C)(C)C)c4ccccc4)C[C@@](O)([C@@H](OC(=O)c4ccccc4)[C@H]21)C3(C)C [DOCETAXEL ANHYDROUS],Activity,4T1 [1],Active
same,Activity,4T1 [2],Active
same,Activity,4T1 [3],Active
same,Activity,[4],Non-Toxic
same,Activity,[5],Non-Toxic
same,Activity,4T1 [6],Active
CC(=O)O[C@@]12CO[C@@H]1C[C@H](O)[C@@]1(C)C(=O)[C@H](O)C3=C(C)[C@@H](OC(=O)[C@H](OC(=O)CCC(=O)NCCCC[C@H](NC(=O)CC[C@@H](NC(=O)[C@H](C)NC(=O)/C=C/c4ccc(F)cc4Cl)C(N)=O)C(=O)O)[C@@H](NC(=O)OC(C)(C)C)c4ccccc4)C[C@@](O)([C@@H](OC(=O)c4ccccc4)[C@H]21)C3(C)C,Tmax,[7],30 min
same,LD,[8],33 mg/kg
same,Cmax,[9],30500 ng/mL
same,Tmax,[10],30 min
same,Activity,4T1 [11],Active
same,AUC(0-t) at 24 h,[12],6970 ng·h/mL
same,clearance,[13],5.04 mL/min/kg
same,AUC(0-inf),[14],5230 ng·h/mL
same,Activity,4T1 [15],Active
same,Activity,4T1 [16],Active
same,half-life,[17],9 min
same,Activity,4T1 [18],Active
same,AUC(0-inf),[19],46100 ng·h/mL
same,Tmax,[20],30 min
same,clearance,[21],11.7 mL/min/kg
same,Activity,4T1 [22],Active
same,MRT inf,[23],11.3 min
same,Activity,[24],Toxic
same,Activity,4T1 [25],Active
same,inhibition,NCI-H1975,Active
same,Activity,[26],Non-Toxic
same,clearance,[27],4.21 mL/min/kg
same,Stability,[28],Stable
